Assay results as given in ChEMBL document CHEMBL1926577, “Novel 1,3,4-heterodiazole analogues: synthesis and in-vitro antitumor activity” (2012).
Activity calls are given as the source filed them. The calls are words filed in the database; no cut-off is given here.

Tests used:
Type in all cases: functional
NCI-H23 = test: Growth inhibition of human NCI-H23 cells at 10 uM after 48 hrs by coulter counter method; conditions: NCI-H23, 48 h, read-out: GI
Procedure, shortened: (§1)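 NCI 60-cell-line panel, single dose. Compound dissolved first in DMSO, then diluted in phosphate-buffered saline so that every final dilution held under 1% DMSO. Duplicate wells received cells at 6 × 10⁴ cells/ml. Controls held PBS/DMSO at the same dilution. Plates were incubated 48 h at 37 °C under 5% CO₂. Cells were then diluted 10-fold in saline and counted on a Coulter counter, with counts corrected for the dilution. Results are given as percent growth inhibition.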

Malme-3M = test: Growth inhibition of human MALME-3M cells at 10 uM after 48 hrs by coulter counter method; conditions: read-out: GI; procedure, shortened: as §1
SNB-19 = test: Growth inhibition of human SNB19 cells at 10 uM after 48 hrs by coulter counter method; conditions: SNB-19, 48 h, read-out: GI; procedure, shortened: as §1
SK-MEL-5 = test: Growth inhibition of human SK-MEL-5 cells at 10 uM after 48 hrs by coulter counter method; conditions: SK-MEL-5, 48 h, read-out: GI; procedure, shortened: as §1
UO-31 = test: Growth inhibition of human UO31 cells at 10 uM after 48 hrs by coulter counter method; procedure, shortened: as §1
A498 = test: Growth inhibition of human A498 cells at 10 uM after 48 hrs by coulter counter method; conditions: A498, 48 h, read-out: GI; procedure, shortened: as §1
LOX IMVI = test: Growth inhibition of human LOXIMVI cells at 10 uM after 48 hrs by coulter counter method; procedure, shortened: as §1
OVCAR-8 = test: Growth inhibition of human OVCAR8 cells at 10 uM after 48 hrs by coulter counter method; conditions: OVCAR-8, 48 h, read-out: GI; procedure, shortened: as §1
HCT-116 = test: Growth inhibition of human HCT116 cells at 10 uM after 48 hrs by coulter counter method; conditions: HCT-116, 48 h, read-out: GI; procedure, shortened: as §1
SK-MEL-28 = test: Growth inhibition of human SK-MEL-28 cells at 10 uM after 48 hrs by coulter counter method; conditions: SK-MEL-28, 48 h, read-out: GI; procedure, shortened: as §1
786-0 = test: Growth inhibition of human 786-0 cells at 10 uM after 48 hrs by coulter counter method; conditions: 786-0, 48 h, read-out: GI; procedure, shortened: as §1
EKVX = test: Growth inhibition of human EKVX cells at 10 uM after 48 hrs by coulter counter method; conditions: read-out: GI; procedure, shortened: as §1
RPMI-8226 = test: Growth inhibition of human RPMI8226 cells at 10 uM after 48 hrs by coulter counter method; conditions: RPMI-8226, 48 h, read-out: GI; procedure, shortened: as §1
MDA-MB-435 = test: Growth inhibition of human MDA-MB-435 cells at 10 uM after 48 hrs by coulter counter method; conditions: MDA-MB-435, 48 h, read-out: GI; procedure, shortened: as §1
NCI-H322M = test: Growth inhibition of human NCI-H322M cells at 10 uM after 48 hrs by coulter counter method; conditions: read-out: GI; procedure, shortened: as §1
U-251 = test: Growth inhibition of human U251 cells at 10 uM after 48 hrs by coulter counter method; conditions: U-251, 48 h, read-out: GI; procedure, shortened: as §1
SF-268 = test: Growth inhibition of human SF268 cells at 10 uM after 48 hrs by coulter counter method; conditions: SF-268, 48 h, read-out: GI; procedure, shortened: as §1
IGROV-1 = test: Growth inhibition of human IGROV1 cells at 10 uM after 48 hrs by coulter counter method; procedure, shortened: as §1
CAKI-1 = test: Growth inhibition of human Caki1 cells at 10 uM after 48 hrs by coulter counter method; procedure, shortened: as §1
SK-MEL-2 = test: Growth inhibition of human SK-MEL-2 cells at 10 uM after 48 hrs by coulter counter method; conditions: SK-MEL-2, 48 h, read-out: GI; procedure, shortened: as §1
M14 = test: Growth inhibition of human M14 cells at 10 uM after 48 hrs by coulter counter method; conditions: M14, 48 h, read-out: GI; procedure, shortened: as §1
KM12 = test: Growth inhibition of human KM12 cells at 10 uM after 48 hrs by coulter counter method; conditions: KM12, 48 h, read-out: GI; procedure, shortened: as §1
UACC-62 = test: Growth inhibition of human UACC62 cells at 10 uM after 48 hrs by coulter counter method; conditions: UACC-62, 48 h, read-out: GI; procedure, shortened: as §1
BT-549 = test: Growth inhibition of human BT549 cells at 10 uM after 48 hrs by coulter counter method; conditions: BT-549, 48 h, read-out: GI; procedure, shortened: as §1
HCT-15 = test: Growth inhibition of human HCT15 cells at 10 uM after 48 hrs by coulter counter method; conditions: HCT-15, 48 h, read-out: GI; procedure, shortened: as §1
MOLT-4 = test: Growth inhibition of human MOLT4 cells at 10 uM after 48 hrs by coulter counter method; conditions: MOLT-4, 48 h, read-out: GI; procedure, shortened: as §1
SN12C = test: Growth inhibition of human SN12C cells at 10 uM after 48 hrs by coulter counter method; conditions: read-out: GI; procedure, shortened: as §1
UACC-257 = test: Growth inhibition of human UACC257 cells at 10 uM after 48 hrs by coulter counter method; conditions: UACC-257, 48 h, read-out: GI; procedure, shortened: as §1
SNB-75 = test: Growth inhibition of human SNB75 cells at 10 uM after 48 hrs by coulter counter method; conditions: SNB-75, 48 h, read-out: GI; procedure, shortened: as §1
HL-60(TB) = test: Growth inhibition of human HL-60(TB) cells at 10 uM after 48 hrs by coulter counter method; conditions: HL-60, 48 h, read-out: GI
Procedure, shortened: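 Single-dose screen on the NCI 60-line panel (leukemia subpanel). Compound is dissolved in DMSO and diluted in PBS, with final DMSO below 1%. Duplicate wells hold 6 × 10⁴ cells/ml at 37 °C, 5% CO₂, for 48 h. Cells are counted by Coulter counter after 10-fold saline dilution. Read-out is percent growth versus PBS/DMSO controls, expressed as % growth inhibition.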

T47D = test: Growth inhibition of human T47D cells at 10 uM after 48 hrs by coulter counter method; conditions: read-out: GI; procedure, shortened: as §1
SR = test: Growth inhibition of human SR cells at 10 uM after 48 hrs by coulter counter method; conditions: read-out: GI; procedure, shortened: as §1
HT-29 = test: Growth inhibition of human HT-29 cells at 10 uM after 48 hrs by coulter counter method; conditions: HT-29, 48 h, read-out: GI; procedure, shortened: as §1
ACHN = test: Growth inhibition of human ACHN cells at 10 uM after 48 hrs by coulter counter method; conditions: read-out: GI; procedure, shortened: as §1
A549 = test: Growth inhibition of human A549 cells at 10 uM after 48 hrs by coulter counter method; conditions: A549, 48 h, read-out: GI; procedure, shortened: as §1
K562 = test: Growth inhibition of human K562 cells at 10 uM after 48 hrs by coulter counter method; conditions: K562, 48 h, read-out: GI; procedure, shortened: as §1
TK-10 = test: Growth inhibition of human TK10 cells at 10 uM after 48 hrs by coulter counter method; conditions: TK-10, 48 h, read-out: GI; procedure, shortened: as §1
NCI-H226 = test: Growth inhibition of human NCI-H226 cells at 10 uM after 48 hrs by coulter counter method; conditions: NCI-H226, 48 h, read-out: GI; procedure, shortened: as §1
NCI-H522 = test: Growth inhibition of human NCI-H522 cells at 10 uM after 48 hrs by coulter counter method; conditions: NCI-H522, 48 h, read-out: GI; procedure, shortened: as §1
NCI/ADR-RES = test: Growth inhibition of human NCI/ADR-RES cells at 10 uM after 48 hrs by coulter counter method; conditions: read-out: GI; procedure, shortened: as §1
CCRF-CEM = test: Growth inhibition of human CCRF-CEM cells at 10 uM after 48 hrs by coulter counter method; conditions: read-out: GI; procedure, shortened: as §1
MDA-MB-468 = test: Growth inhibition of human MDA-MB-468 cells at 10 uM after 48 hrs by coulter counter method; conditions: MDA-MB-468, 48 h, read-out: GI; procedure, shortened: as §1
PC-3 = test: Growth inhibition of human PC3 cells at 10 uM after 48 hrs by coulter counter method; conditions: PC-3, 48 h, read-out: GI; procedure, shortened: as §1
SF-295 = test: Growth inhibition of human SF295 cells at 10 uM after 48 hrs by coulter counter method; conditions: SF-295, 48 h, read-out: GI; procedure, shortened: as §1
MCF7 = test: Growth inhibition of human MCF7 cells at 10 uM after 48 hrs by coulter counter method; conditions: MCF7, 48 h, read-out: GI; procedure, shortened: as §1

Compound: O=C1CN2N=C(c3ccc(Cl)cc3)SC2=N1
- inhibition of growth at 10 µM (NCI-H23): 14.9%
- inhibition of growth at 10 µM (Malme-3M): 22%
- inhibition of growth at 10 µM (SNB-19): 18.2%
- inhibition of growth at 10 µM (SK-MEL-5): 21.2%
- growth inhibition (GI) (UO-31): Active
- inhibition of growth at 10 µM (A498): < 10%
- growth inhibition (GI) (LOX IMVI): Active
- inhibition of growth at 10 µM (OVCAR-8): 39.8%
- inhibition of growth at 10 µM (HCT-116): 39.9%
- inhibition of growth at 10 µM (SK-MEL-28): < 10%
- inhibition of growth at 10 µM (786-0): < 10%
- inhibition of growth at 10 µM (EKVX): < 10%
- inhibition of growth at 10 µM (RPMI-8226): 43.5%
- inhibition of growth at 10 µM (MDA-MB-435): 11.7%
- inhibition of growth at 10 µM (NCI-H322M): 31%
- inhibition of growth at 10 µM (U-251): 19.9%
- inhibition of growth at 10 µM (SF-268): 16.5%
- growth inhibition (GI) (IGROV-1): Active
- growth inhibition (GI) (CAKI-1): Active
- inhibition of growth at 10 µM (SK-MEL-2): < 10%
- inhibition of growth at 10 µM (M14): 31.4%
- inhibition of growth at 10 µM (KM12): 38.3%
- inhibition of growth at 10 µM (UACC-62): 20.7%
- inhibition of growth at 10 µM (BT-549): 39.5%
- inhibition of growth at 10 µM (HCT-15): 51.2%
- inhibition of growth at 10 µM (MOLT-4): 24%
- inhibition of growth at 10 µM (SN12C): 20.1%
- inhibition of growth at 10 µM (UACC-257): < 10%
- inhibition of growth at 10 µM (SNB-75): < 10%
- inhibition of growth at 10 µM (HL-60(TB)): < 10%
- inhibition of growth at 10 µM (T47D): 13%
- inhibition of growth at 10 µM (SR): 32.5%
- inhibition of growth at 10 µM (HT-29): 31.1%
- inhibition of growth at 10 µM (ACHN): 17.3%
- inhibition of growth at 10 µM (A549): < 10%
- inhibition of growth at 10 µM (K562): 18.8%
- inhibition of growth at 10 µM (TK-10): < 10%
- inhibition of growth at 10 µM (NCI-H226): 11.4%
- inhibition of growth at 10 µM (NCI-H522): 32.4%
- inhibition of growth at 10 µM (NCI/ADR-RES): < 10%
- inhibition of growth at 10 µM (CCRF-CEM): 62.5%
- inhibition of growth at 10 µM (MDA-MB-468): < 10%
- inhibition of growth at 10 µM (PC-3): 25.7%
- inhibition of growth at 10 µM (SF-295): 38.6%
- inhibition of growth at 10 µM (MCF7): 25.7%
